Source: ChEMBL document CHEMBL1137201, “A virtual screening approach to finding novel and potent antagonists at the melanin-concentrating hormone 1 receptor” (J Med Chem, 2004)

Biological target: T1, Melanin-concentrating hormone receptor 1 (Homo sapiens, UniProt Q99705)
Assay: Percent inhibition of Melanin-concentrating hormone 1 receptor expressed in CHO cells at 10 uM
Type: cell-based
Procedure, shortened: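 Same SPA radioligand binding setup: CHO MCH-1R membranes with 0.4 nM 125I-[Phe13,Tyr19]-MCH and WGA beads, 1 h at room temperature, 1 μM MCH for nonspecific binding. Compounds were screened at a single 10 μM concentration, and actives were retested in duplicate at 10 μM. Read-out is percent inhibition of specific binding.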

T1 sequence (Q99705 whole entry): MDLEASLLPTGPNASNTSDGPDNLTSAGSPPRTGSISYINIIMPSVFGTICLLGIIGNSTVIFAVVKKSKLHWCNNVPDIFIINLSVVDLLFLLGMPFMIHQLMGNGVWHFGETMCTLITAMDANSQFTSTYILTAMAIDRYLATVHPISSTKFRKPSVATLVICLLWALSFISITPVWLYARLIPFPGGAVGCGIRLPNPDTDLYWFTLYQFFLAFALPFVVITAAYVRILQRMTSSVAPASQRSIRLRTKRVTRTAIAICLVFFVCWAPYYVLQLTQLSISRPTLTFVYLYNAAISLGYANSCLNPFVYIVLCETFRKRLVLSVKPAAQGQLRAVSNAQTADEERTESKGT

SMILES | inhibition [%]
Cc1cc(N2CCN(C)CC2)nc2ccc(NC(=O)CCC3CCCC3)cc12 | 11.6

Biological target: T1, Melanin-concentrating hormone receptor 1
Assay: (§1) Binding affinity for Melanin-concentrating hormone 1 receptor expressed in CHO cells
Type: cell-based
Procedure, shortened: (§2)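 Scintillation proximity binding: CHO membranes (5 μg) overexpressing MCH-1R with wheat germ agglutinin SPA beads and 0.4 nM 125I-[Phe13,Tyr19]-MCH, 1 h at room temperature. Nonspecific binding was taken with 1 μM MCH. Bound label was scintillation-counted. IC50 came from six-point semilog concentration–response curves.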

SMILES | Ki [nM]
COc1cc(N2CCN(C[C@H]3C[C@@H]3c3ccccc3)CC2)ccc1Br | < 1000
CC(=O)N[C@@H]1CCN(CCCCN(C(=O)Nc2ccc(F)c(Cl)c2)c2ccc(-c3cccc(C#N)c3)cc2)C1 | < 100
CC[C@H](NC(=O)c1ccc(CC2CCN(Cc3ccc4c(c3)OCO4)CC2)cc1)c1ccc(C(=O)OC)cc1 | ≤ 1500

Biological target: T1, Melanin-concentrating hormone receptor 1
Assay: as §1
Type: cell-based
Procedure, shortened: as §2

SMILES | Kb [nM]
CCCCN(CCCC)c1ccc(CNC[C@H]2CC[C@H](N(C)C(=O)c3cccc4ccccc34)CC2)cc1 | 284
O=C(CCCN1CCC(O)(c2ccc(Cl)cc2)CC1)c1ccc(Cl)cc1 | 9

Biological target: T1, Melanin-concentrating hormone receptor 1
Assay: Inhibition of Melanin-concentrating hormone 1 receptor expressed in CHO cells
Type: cell-based

SMILES | IC50 [nM]
Cc1cc(N2CCN(C)CC2)nc2ccc(NC(=O)C(C)Oc3ccc(Cl)cc3Cl)cc12 (stereo not given) | 790
CCN1CCN(c2cc(C)c3cc(NC(=O)CCc4ccc(OC)cc4)ccc3n2)CC1 | 730
CCN1CCN(c2cc(C)c3cc(NC(=O)COc4cccc(C)c4)ccc3n2)CC1 | 6600
CN(C)CC1CCc2cc(NC(=O)c3ccc(-c4ccc(F)cc4)cc3)ccc2C1 (stereo not given) | 5.5
CCN1CCN(c2cc(C)c3cc(NC(=O)C(C)Oc4ccc(Cl)cc4Cl)ccc3n2)CC1 (stereo not given) | 230
COc1ccc(CCC(=O)Nc2ccc3nc(N4CCN(C)CC4)cc(C)c3c2)cc1 | 250
O=C(CNC(=O)OCc1ccccc1)NCC(CCCN1CCC(c2ccccc2)CC1)(c1ccccc1)c1ccccc1 | 5
CCN1CCN(c2cc(C)c3cc(NC(=O)CSc4ccncc4)ccc3n2)CC1 | 8200
O=C1c2cc(OCCC3CCN(Cc4ccc(C5=NCCN5)cc4)CC3)ccc2CCCN1Cc1ccccc1 | 300
